Assay results taken from ChEMBL document CHEMBL1671757, “In vitro profiling of pramiconazole and in vivo evaluation in Microsporum canis dermatitis and Candida albicans vaginitis laboratory models” (Antimicrob Agents Chemother, 2010).
pIC50: −log10 of the molar value. Active and inactive are the calls of the source. No cut-off for these calls is given here.

Key:
Trichophyton rubrum [1] = test: Antifungal activity against 5 x 10^6 CFU/ml Trichophyton rubrum B68183 by resazurin based fluorimetry assay; assay type: functional, organism-based
Outline: (§1)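 Isolates were grown on Sabouraud dextrose agar, with stocks of 5×10^6 CFU/ml in RPMI-MOPS plus 10% glycerol kept in liquid nitrogen. Each well held 10^3 CFU in 200 μl RPMI-MOPS with compound dilutions, top concentration 64 μM. After incubation, resazurin was added and fluorescence read (ex 550, em 590 nm). IC50 was relative to untreated controls, as the mean ± SD of five independent repeats.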

[2] = Tmax in guinea pig infected with 10^6 CFU Microsporum canis B68128 at 20 mg/kg, po administered 2 hrs before infection for 5 days; assay type: ADME, organism-based, Cavia porcellus; design: dose 20 mg/kg, route oral; details: in vivo
Candida albicans [3] = test: Antifungal activity against 5 x 10^6 CFU/ml Candida albicans B59163 by resazurin based fluorimetry assay; assay type: functional, organism-based; outline: as §1
Candida albicans [4] = test: Antifungal activity against 5 x 10^6 CFU/ml Candida albicans B2630 by resazurin based fluorimetry assay; assay type: functional, organism-based; outline: as §1
[5] = Cytotoxicity against human MRC5 cells; assay type: cell-based
Outline: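 Human lung fibroblasts (MRC-5SV40) were tested in parallel with the fungal screens. CC50 is the concentration killing 50% of cells, given as the mean ± SD of five independent repeats.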

Candida albicans [6] = test: Antifungal activity against 10^7 CFU/ml Candida albicans B2630 infected in vulvovaginitis rat model assessed as fungal burden at 10 mg/kg, po SID; assay type: functional, organism-based; design: dose 10 mg/kg; details: Vagina
Outline: (§2)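 Intravaginal infection with 10^7 CFU. Oral dosing once daily in PEG200, starting about 2 h before infection, for 5 days. […] Six rats in two experiments.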

[7] = Cmax in plasma of guinea pig infected with 10^6 CFU Microsporum canis B68128 at 20 mg/kg, po administered 2 hrs before infection for 5 days; assay type: ADME, organism-based, Cavia porcellus; design: dose 20 mg/kg, route oral
Trichophyton rubrum [8] = test: Antifungal activity against 5 x 10^6 CFU/ml Trichophyton rubrum J941704 by resazurin based fluorimetry assay; assay type: functional, organism-based; outline: as §1
Nakaseomyces glabratus = test: Antifungal activity against 5 x 10^6 CFU/ml Candida glabrata B63155 by resazurin based fluorimetry assay; assay type: functional, organism-based; outline: as §1
Microsporum canis = test: Antifungal activity against 5 x 10^6 CFU/ml Microsporum canis B68128 by resazurin based fluorimetry assay; assay type: functional, organism-based; outline: as §1
Candida albicans [9] = test: Antifungal activity against 10^7 CFU/ml Candida albicans B2630 infected in vulvovaginitis rat model assessed as fungal burden at 5 mg/kg administered tropically twice daily measured after 3 days; assay type: functional, organism-based; design: dose 5 mg/kg; details: Vagina
Candida albicans [10] = test: Antifungal activity against 10^7 CFU/ml Candida albicans B2630 infected in vulvovaginitis rat model assessed as fungal burden at 10 mg/kg administered tropically twice daily measured after 3 days; assay type: functional, organism-based; design: dose 10 mg/kg; details: Vagina
Pichia kudriavzevii = test: Antifungal activity against 5 x 10^6 CFU/ml Candida krusei B68404 by resazurin based fluorimetry assay; assay type: functional, organism-based; outline: as §1
[11] = Half life in guinea pig infected with 10^6 CFU Microsporum canis B68128 at 20 mg/kg, po administered 2 hrs before infection for 5 days; assay type: ADME, organism-based, Cavia porcellus; design: dose 20 mg/kg, route oral; details: in vivo
Kluyveromyces marxianus = test: Antifungal activity against 5 x 10^6 CFU/ml Candida kefyr B46120 by resazurin based fluorimetry assay; assay type: functional, organism-based; outline: as §1
Trichophyton quinckeanum = test: Antifungal activity against 5 x 10^6 CFU/ml Trichophyton quinckeanum B68683 by resazurin based fluorimetry assay; assay type: functional, organism-based; outline: as §1
Candida albicans [12] = test: Antifungal activity against 10^7 CFU/ml Candida albicans B2630 infected in vulvovaginitis rat model assessed as fungal burden at 5 mg/kg, po SID; assay type: functional, organism-based; design: dose 5 mg/kg; details: Vagina; outline: as §2
[13] = tested on: Trichophyton mentagrophytes; test: Antifungal activity against 5 x 10^6 CFU/ml Trichophyton mentagrophytes B70554 by resazurin based fluorimetry assay; assay type: functional, organism-based; outline: as §1
[14] = Tmax in guinea pig infected with 10^6 CFU Microsporum canis B68128 at 40 mg/kg, po administered 2 hrs before infection for 5 days; assay type: ADME, organism-based, Cavia porcellus; design: dose 40 mg/kg, route oral; details: in vivo
[15] = Cmax in plasma of guinea pig infected with 10^6 CFU Microsporum canis B68128 at 40 mg/kg, po administered 2 hrs before infection for 5 days; assay type: ADME, organism-based, Cavia porcellus; design: dose 40 mg/kg, route oral
[16] = Half life in guinea pig infected with 10^6 CFU Microsporum canis B68128 at 40 mg/kg, po administered 2 hrs before infection for 5 days; assay type: ADME, organism-based, Cavia porcellus; design: dose 40 mg/kg, route oral; details: in vivo
[17] = Cmax in plasma of guinea pig infected with 10^6 CFU Microsporum canis B68128 at 10 mg/kg, po administered 2 hrs before infection for 5 days; assay type: ADME, organism-based, Cavia porcellus; design: dose 10 mg/kg, route oral
[18] = Half life in guinea pig infected with 10^6 CFU Microsporum canis B68128 at 10 mg/kg, po administered 2 hrs before infection for 5 days; assay type: ADME, organism-based, Cavia porcellus; design: dose 10 mg/kg, route oral; details: in vivo
[19] = Tmax in guinea pig infected with 10^6 CFU Microsporum canis B68128 at 10 mg/kg, po administered 2 hrs before infection for 5 days; assay type: ADME, organism-based, Cavia porcellus; design: dose 10 mg/kg, route oral; details: in vivo

Compound	pIC50 (Trichophyton rubrum [1])	pIC50 (Candida albicans [3])	pIC50 (Candida albicans [4])	CC50 [5]	Activity (Candida albicans [6])	pIC50 (Trichophyton rubrum [8])	pIC50 (Nakaseomyces glabratus)	pIC50 (Microsporum canis)	Activity (Candida albicans [9])	Activity (Candida albicans [10])	pIC50 (Pichia kudriavzevii)	pIC50 (Kluyveromyces marxianus)	pIC50 (Trichophyton quinckeanum)	Activity (Candida albicans [12])	pIC50 [13]	also measured
CCC(C)n1ncn(-c2ccc(N3CCN(c4ccc(OCC5COC(Cn6cncn6)(c6ccc(Cl)cc6Cl)O5)cc4)CC3)cc2)c1=O (stereo not drawn) [ITRACONAZOLE]	6.25	5.85	5.86	49300 nM	Active	6.01	5.43	5.69	Active	Active	5.38	6.40	5.53	Active	6.43	Tmax [2]: 2 h; Cmax [7]: 350 ng/mL; half-life [11]: 13.9 h
Clc1ccc(COC(Cn2ccnc2)c2ccc(Cl)cc2Cl)c(Cl)c1 (stereo not drawn) [MICONAZOLE]	6.48	6.52	5.60	29700 nM	–	6.85	6.92	6.64	Active	Active	5.85	7.52	6.10	–	6.40	–
CC(C)N1CCN(c2ccc(N3CCN(c4ccc(OC[C@H]5OC[C@](Cn6cncn6)(c6ccc(F)cc6F)O5)cc4)CC3)cc2)C1=O [PRAMICONAZOLE]	6.46	7.40	5.74	53300 nM	Active	6.72	6.19	6.74	Active	Active	6.06	6.89	5.87	Active	6.82	Tmax [14]: 4 h; Cmax [15]: 180 ng/mL; half-life [16]: 23 h
CN(C/C=C/C#CC(C)(C)C)Cc1cccc2ccccc12 [TERBINAFINE]	7.15	5.45	4.19	63000 nM	–	7.52	4.51	7.00	–	–	4.19	5.20	8.00	–	7.22	Cmax [17]: 60 ng/mL; half-life [18]: 6.6 h; Tmax [19]: 0.7 h
